pIC50: −log10 of the molar value.
How the values were obtained:
human CpA = target: T1, human CpA (Homo sapiens, UniProt P15085); assay: Inhibition of recombinant human CpA, fluorescence assay; assay type: biochemical; settings: for more potent inhibition of CpA relative to 1a: compared with 1a; for selectivity for ACE2 versus CpA: ratio of Ki Apps CpA/ACE2
T1 sequence (P15085 111-419): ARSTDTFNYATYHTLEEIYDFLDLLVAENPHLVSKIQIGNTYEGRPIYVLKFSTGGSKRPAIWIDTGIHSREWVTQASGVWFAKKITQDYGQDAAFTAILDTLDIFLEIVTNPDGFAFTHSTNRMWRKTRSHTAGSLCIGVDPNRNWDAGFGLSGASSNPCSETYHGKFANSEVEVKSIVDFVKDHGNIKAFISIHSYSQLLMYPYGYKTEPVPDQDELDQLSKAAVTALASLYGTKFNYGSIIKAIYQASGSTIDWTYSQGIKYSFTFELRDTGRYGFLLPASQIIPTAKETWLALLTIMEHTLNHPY
Summary of the method: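 Recombinant human CpA (37 nM) was run with 30 μM Abz-Gly-Gly-Nph-OH, and recombinant human ACE2 (0.4 nM) with 30 μM MCA-Tyr-Val-Ala-Asp-Ala-Pro-Lys(DNP)-OH. Both used 50 mM Hepes pH 7.5, 1 μM Zn(OAc)2, 100 μM TCEP, 300 μM CHAPS and 300 mM NaCl. Compound was pre-incubated before substrate; read-out was fluorescence. Ki App is the mean of ≥2 assays; selectivity is the CpA/ACE2 Ki App ratio.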

human ACE = human ACE (Homo sapiens, UniProt P12821); assay: Inhibition of recombinant human ACE, fluorescence assay; assay type: biochemical; settings: ratio of Ki Apps ACE/ACE2
Chain of human ACE (P12821 30-1306): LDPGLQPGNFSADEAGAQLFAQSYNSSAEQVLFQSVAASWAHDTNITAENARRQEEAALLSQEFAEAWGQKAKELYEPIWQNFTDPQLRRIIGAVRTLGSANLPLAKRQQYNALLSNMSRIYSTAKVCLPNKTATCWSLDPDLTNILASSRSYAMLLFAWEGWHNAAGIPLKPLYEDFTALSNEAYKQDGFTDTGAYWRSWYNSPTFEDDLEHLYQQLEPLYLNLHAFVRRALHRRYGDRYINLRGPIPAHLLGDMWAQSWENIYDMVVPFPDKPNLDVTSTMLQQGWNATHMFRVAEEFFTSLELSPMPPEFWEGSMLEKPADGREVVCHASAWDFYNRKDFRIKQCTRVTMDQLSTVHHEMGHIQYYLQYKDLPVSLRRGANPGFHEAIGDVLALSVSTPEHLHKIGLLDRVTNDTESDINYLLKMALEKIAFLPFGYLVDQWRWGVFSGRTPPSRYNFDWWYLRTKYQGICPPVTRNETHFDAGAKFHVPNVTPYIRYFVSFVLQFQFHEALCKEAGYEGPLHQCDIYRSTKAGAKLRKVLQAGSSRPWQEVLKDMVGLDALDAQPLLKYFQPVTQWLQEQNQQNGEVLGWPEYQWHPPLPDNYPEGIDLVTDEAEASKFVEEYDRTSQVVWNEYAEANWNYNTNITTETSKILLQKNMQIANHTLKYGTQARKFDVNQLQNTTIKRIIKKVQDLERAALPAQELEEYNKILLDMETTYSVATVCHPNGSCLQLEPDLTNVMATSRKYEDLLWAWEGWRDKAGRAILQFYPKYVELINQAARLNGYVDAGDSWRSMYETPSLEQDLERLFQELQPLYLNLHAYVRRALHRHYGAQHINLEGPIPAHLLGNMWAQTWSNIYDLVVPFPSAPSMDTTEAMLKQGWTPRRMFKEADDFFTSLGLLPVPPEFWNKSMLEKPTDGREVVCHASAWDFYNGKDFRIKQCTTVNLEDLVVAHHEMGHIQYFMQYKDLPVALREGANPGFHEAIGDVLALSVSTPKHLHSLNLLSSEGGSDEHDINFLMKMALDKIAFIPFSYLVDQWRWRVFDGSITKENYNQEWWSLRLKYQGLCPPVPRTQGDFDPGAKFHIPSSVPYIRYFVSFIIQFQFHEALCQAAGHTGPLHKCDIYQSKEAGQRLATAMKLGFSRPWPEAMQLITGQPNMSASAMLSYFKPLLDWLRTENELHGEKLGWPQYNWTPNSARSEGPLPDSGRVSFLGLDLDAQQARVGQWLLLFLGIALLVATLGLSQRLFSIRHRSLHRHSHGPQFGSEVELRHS
Summary of the method: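 Buffer: 50 mM Hepes, 300 mM NaCl, 300 μM CHAPS, 1 μM Zn(OAc)2, 100 μM TCEP, pH 7.5. Thiols were diluted from 10 mM stocks in 50% aqueous acetonitrile and pre-incubated before substrate addition. Values are means of ≥2 assays.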

human NEP = human NEP (Homo sapiens, UniProt P08473); assay: Inhibition of recombinant human NEP, fluorescence assay; assay type: biochemical; settings: ratio of Ki Apps NEP/ACE2
Chain of human NEP (P08473 whole entry): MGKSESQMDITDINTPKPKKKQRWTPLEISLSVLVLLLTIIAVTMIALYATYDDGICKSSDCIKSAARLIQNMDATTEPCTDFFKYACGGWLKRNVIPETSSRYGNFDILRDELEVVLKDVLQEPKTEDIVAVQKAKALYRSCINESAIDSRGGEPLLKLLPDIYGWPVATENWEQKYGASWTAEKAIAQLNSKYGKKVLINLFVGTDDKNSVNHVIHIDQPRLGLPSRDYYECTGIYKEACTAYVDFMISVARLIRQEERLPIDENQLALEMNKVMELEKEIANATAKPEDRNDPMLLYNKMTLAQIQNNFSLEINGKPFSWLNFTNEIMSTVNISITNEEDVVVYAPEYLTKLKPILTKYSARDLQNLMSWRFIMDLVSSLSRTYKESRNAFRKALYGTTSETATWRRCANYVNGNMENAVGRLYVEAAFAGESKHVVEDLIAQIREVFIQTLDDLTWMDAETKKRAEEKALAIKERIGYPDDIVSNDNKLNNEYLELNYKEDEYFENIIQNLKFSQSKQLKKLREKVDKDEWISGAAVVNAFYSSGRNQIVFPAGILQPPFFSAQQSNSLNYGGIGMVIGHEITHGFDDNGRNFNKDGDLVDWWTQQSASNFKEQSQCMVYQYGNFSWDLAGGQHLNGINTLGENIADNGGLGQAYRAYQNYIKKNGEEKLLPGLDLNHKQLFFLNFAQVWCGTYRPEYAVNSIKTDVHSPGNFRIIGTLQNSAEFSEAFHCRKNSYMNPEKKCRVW
Summary of the method: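 Fluorescence protease assays, both in 50 mM Hepes pH 7.5 with 1 μM Zn(OAc)2, 100 μM TCEP, 300 μM CHAPS and 300 mM NaCl. NEP: recombinant human enzyme (0.15 nM) with 2 μM FAM-[…]TAMRA)-NH2. ACE2: recombinant human enzyme (0.4 nM) with 30 μM MCA-Tyr-Val-Ala-Asp-Ala-Pro-Lys(DNP)-OH. Compound was pre-incubated before substrate. Ki App is the mean of ≥2 assays; the NEP/ACE2 ratio gives selectivity.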

ACE2 = settings: read-out: ACE2 IC50; reversible inhibitor; cited from earlier work

Compound | more potent inhibition of CpA relative to 1a (human CpA) | selectivity for ACE2 versus CpA (human CpA) | selectivity for ACE2 versus ACE (human ACE) | selectivity for ACE2 versus NEP (human NEP) | pIC50 (ACE2)
CC[C@@H](C)[C@H](S)C(=O)N[C@@H](Cc1ccccc1)C(=O)O [1d, N-[(2S,3R)-2-Mercapto-3-methylpentanoyl]-L-phenylalanine] | > 10 fold | – | – | – | –
CC[C@@H](C)[C@H](S)C(=O)N[C@@H](Cc1ccc(O)cc1)C(=O)O [1e, N-[(2S,3R)-2-Mercapto-3-methylpentanoyl]-L-tyrosine] | > 10 fold | – | – | – | –
CC[C@@H](C)[C@H](S)C(=O)N[C@@H](Cc1cccc2ccccc12)C(=O)O [1f, N-[(2S,3R)-2-Mercapto-3-methylpentanoyl]-3-(1-naphthalenyl)-L-alanine] | – | > 100 fold | > 100 fold | – | –
CC[C@@H](C)[C@H](S)C(=O)N[C@@H](Cc1ccc2ccccc2c1)C(=O)O [1g, N-[(2S,3R)-2-Mercapto-3-methylpentanoyl]-3-(2-naphthalenyl)-L-alanine] | – | > 100 fold | > 100 fold | – | –
CC[C@@H](C)[C@H](S)C(=O)N[C@@H](Cc1ccccc1Oc1ccccc1)C(=O)O [1j, N-[(2S,3R)-2-Mercapto-3-methylpentanoyl]-2-(phenyloxy)-L-phenylalanine] | – | > 100 fold | > 100 fold | – | –
CC[C@@H](C)[C@H](S)C(=O)N[C@@H](Cc1cccc(Oc2ccccc2)c1)C(=O)O [1k, N-[(2S,3R)-2-Mercapto-3-methylpentanoyl]-3-(phenyloxy)-L-phenylalanine] | – | > 100 fold | > 100 fold | 14 fold | –
CC[C@@H](C)[C@H](S)C(=O)N[C@@H](Cc1ccc(Oc2ccccc2)cc1)C(=O)O [1l, N-[(2S,3R)-2-Mercapto-3-methylpentanoyl]-O-phenyl-L-tyrosine] | – | > 100 fold | > 100 fold | 5 fold | –
CC[C@@H](C)[C@H](S)C(=O)N[C@@H](Cc1ccc(OCc2ccc(F)c(F)c2)cc1)C(=O)O [1r, O-[(3,4-Difluorophenyl)methyl]-N-[(2S,3R)-2-mercapto-3-methylpentanoyl]-L-tyrosine] | – | > 750 fold | > 750 fold | > 750 fold | –
CC(C)C[C@H](N[C@@H](Cc1cncn1Cc1cc(Cl)cc(Cl)c1)C(=O)O)C(=O)O [MLN-4760] | – | – | – | – | 9.36
